The text below walks through data of article PMC3517065 (ChemMedChem, 2012).

In the first series the test system is HIV-1 in permissive cells (MT-4).
Test: not given
As to conditions: which do not express A3G; cited from earlier work.
Consider `COc1ccccc1NC(=O)c1ccccc1Sc1ccc([N+](=O)[O-])cc1` [5a (RN18), N-(2-Methoxyphenyl)-2-((4-nitrophenyl)thio)benzamide], for which the “inhibition of HIV-1 replication in permissive cells” value is listed as “not in permissive cells”.

Test system in another series: not listed separately
The series is described as follows: MTT-based cell viability assay. As to conditions: human, HeLa cells. In a few lines: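 HeLa cells harvested in log phase, seeded at 1×10^3 per well in DMEM with 10% FBS, kept at 37 °C with 5% CO2. Test compound added 24 h after seeding from 10× stocks in DMEM; controls were DMEM alone and medium with DMSO (final 1%). At 72 h, MTT (2 mg mL−1 in PBS) added for 4 h; formazan dissolved in DMSO, A550 read. Value is the concentration reducing absorbance to 50% of control.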
`O=C(Nc1ccccc1CO)c1ccccc1Sc1ccc([N+](=O)[O-])cc1` [15e, N-(2-(Hydroxymethyl)phenyl)-2-((4-nitrophenyl)thio)benzamide] showed a CC50 at 72 h of more than 100 µM.

As to `COc1ccccc1NC(=O)c1ccccc1OCc1ccc([N+](=O)[O-])cc1` [40j, N-(2-Methoxyphenyl)-2-((4-nitrobenzyl)oxy)benzamide], the CC50 at 72 h was more than 100 µM.

For the compound `COc1ccccc1C(=O)Nc1ccccc1Oc1ccc(N(C)C)cc1` [30k, N-(2-(4-(Dimethylamino)phenoxy)phenyl)-2-methoxybenzamide], the CC50 at 72 h was more than 100 µM.

Turning to `COc1ccccc1C(=O)Nc1ccccc1OCc1ccc([N+](=O)[O-])cc1` [40k, N-(2-(4-Nitrobenzyloxy)phenyl)-2-methoxybenzamide], the CC50 at 72 h is more than 100 µM.

`O=C(Nc1ccccc1CO)c1ccccc1Oc1ccc([N+](=O)[O-])cc1` [18e, N-(2-(hydroxymethyl)phenyl)-2-(4-nitrophenoxy)benzamide] registered a CC50 at 72 h of 25 µM.

For the compound `COc1ccccc1NC(=O)c1ccccc1Oc1ccc2c(c1)OCO2` [23h, 2-(Benzo[d][1,3]dioxol-5-yloxy)-N-(2-methoxyphenyl)benzamide], the CC50 at 72 h is more than 100 µM.

Turning to `COc1ccccc1NC(=O)c1ccccc1Sc1ccc([N+](=O)[O-])cc1` [5a (RN18), N-(2-Methoxyphenyl)-2-((4-nitrophenyl)thio)benzamide], the cytotoxic concentration (CC50) at 72 h was more than 100 µM.

`COc1ccc(Oc2ccccc2NC(=O)c2ccccc2OC)cc1` [31k, 2-Methoxy-N-(2-(4-methoxyphenoxy)phenyl)benzamide] registered a CC50 at 72 h of more than 100 µM.

Regarding `COc1ccc(COc2ccccc2C(=O)Nc2ccccc2OC)cc1` [43j, 2-(4-methoxybenzyloxy)-N-(2-methoxyphenyl)benzamide], the CC50 at 72 h is more than 100 µM.

For the compound `COc1ccccc1S(=O)(=O)Nc1ccccc1Sc1ccc([N+](=O)[O-])cc1` [5e, 2-Methoxy-N-(2-(4-nitrophenylthio)phenyl)benzenesulfonamide], the cytotoxic concentration (CC50) at 72 h is more than 100 µM.

The compound `COc1ccccc1NC(=O)c1ccccc1Oc1ccc([N+](=O)[O-])cc1` [18a, N-(2-Methoxyphenyl)-2-(4-nitrophenoxy)benzamide] yielded a 50% cytotoxic concentration (CC50) at 72 h of 15 µM.

Turning to `COc1ccccc1NC(=O)c1ccccc1OCc1cccc([N+](=O)[O-])c1` [41j, N-(2-Methoxyphenyl)-2-((3-nitrobenzyl)oxy)benzamide], the CC50 at 72 h was more than 100 µM.

`COc1ccccc1C(=O)Nc1ccccc1Oc1ccc(OC(C)=O)cc1` [32k, 4-(2-(2-Methoxybenzamido)phenoxy)phenyl acetate]: the CC50 at 72 h is more than 100 µM.

`COC(=O)c1ccc(Oc2ccccc2NC(=O)c2ccccc2OC)cc1` [33k, Methyl 4-(2-(2-methoxybenzamido)phenoxy)benzoate] displayed a CC50 at 72 h of more than 100 µM.

`COc1ccccc1NC(=O)c1ccccc1Oc1ccc(N)cc1` [19a, 2-(4-Aminophenoxy)-N-(2-methoxyphenyl)benzamide] yielded a CC50 at 72 h of more than 100 µM.

`COc1ccccc1S(=O)(=O)Nc1ccccc1Sc1ccc(N)cc1` [6e, N-(2-(4-aminophenylthio)phenyl)-2-methoxybenzenesulfonamide] gave a cytotoxic concentration (CC50) at 72 h of 65 µM.

Turning to `CC(C)(C)OC(=O)N1CCN(C(=O)c2ccccc2Sc2ccc([N+](=O)[O-])cc2)CC1` [15h, tert-Butyl 4-(2-((4-nitrophenyl)thio)benzoyl)piperazine-1-carboxylate], the CC50 at 72 h was 70 µM.

Regarding `COc1ccccc1C(=O)Nc1ccccc1Sc1ccc([N+](=O)[O-])cc1` [5c, N-(2-(4-Nitrophenylthio)phenyl)-2-methoxybenzamide], the CC50 at 72 h is more than 100 µM.

Compound `COC(=O)c1ccc(COc2ccccc2NC(=O)c2ccccc2OC)cc1` [45k, Methyl 4-((2-(2-methoxybenzamido)phenoxy)methyl)benzoate] gave a CC50 at 72 h of more than 100 µM.

On to `O=C(Nc1cccc(CO)c1)c1ccccc1Sc1ccc([N+](=O)[O-])cc1` [15f, N-(3-(Hydroxymethyl)phenyl)-2-((4-nitrophenyl)thio)benzamide], for which the CC50 at 72 h is more than 100 µM.

`COc1ccccc1NC(=O)c1ccccc1Sc1ccc([N+](=O)[O-])cc1Cl` [16a, 2-(2-Chloro-4-nitrophenylthio)-N-(2-methoxyphenyl)benzamide] returned a CC50 at 72 h of 50 µM.

On to `COc1ccccc1CC(=O)Nc1ccccc1Sc1ccc([N+](=O)[O-])cc1` [5f, 2-(2-Methoxyphenyl)-N-(2-((4-nitrophenyl)thio)phenyl)acetamide], for which the CC50 at 72 h was more than 100 µM.

In the case of `COc1ccccc1NC(=O)c1ccccc1Sc1ccc(N)cc1` [6a, 2-((4-Aminophenyl)thio)-N-(2-methoxyphenyl)benzamide], the CC50 at 72 h was more than 100 µM.

As to `O=C(Nc1ccc2c(c1)OCO2)c1ccccc1Sc1ccc([N+](=O)[O-])cc1Cl` [16d, N-(Benzo[d][1,3]dioxol-5-yl)-2-((2-chloro-4-nitrophenyl)thio)benzamide], the CC50 at 72 h was more than 100 µM.

`COc1ccccc1C(=O)Nc1ccccc1Sc1ccc(N)cc1` [6c, N-(2-(4-Aminophenylthio)phenyl)-2-methoxybenzamide]: the midpoint of cytotoxicity, the CC50 at 72 h, lay at 60 µM.

`COc1ccccc1NS(=O)(=O)c1ccccc1Sc1ccc([N+](=O)[O-])cc1` [5d, N-(2-Methoxyphenyl)-2-((4-nitrophenyl)thio)benzenesulfonamide] displayed a CC50 at 72 h of more than 100 µM.

The compound `COc1ccccc1C(=O)Nc1ccccc1Oc1ccc([N+](=O)[O-])cc1` [29k, 2-Methoxy-N-(2-(4-nitrophenoxy)phenyl)benzamide] registered a CC50 at 72 h of more than 100 µM.

In turn, `COc1ccccc1NC(=O)c1ccccc1Sc1ccccc1` [4a, N-(2-Methoxyphenyl)-2-(phenylthio)benzamide] yielded a CC50 at 72 h of more than 100 µM.

Consider `O=C(Cc1ccccc1F)Nc1ccccc1Sc1ccc([N+](=O)[O-])cc1` [5g, 2-(2-Fluorophenyl)-N-(2-((4-nitrophenyl)thio)phenyl)acetamide], for which the CC50 at 72 h is more than 100 µM.

As to `COc1ccccc1NS(=O)(=O)c1ccccc1Sc1ccc(N)cc1` [6d, 2-((4-Aminophenyl)thio)-N-(2-methoxyphenyl)benzenesulfonamide], the CC50 at 72 h was more than 100 µM.

What is called CC50 is the concentration giving 50% cytotoxicity.
